Bioassay records as filed in PubChem.
Compounds with a hit are over-represented: about 1.5% of the library has one in this group of screens.
CHT block = inhibitors of human choline transporter CHT; CHT-expressing cells, membrane potential dye, choline response; stronger effect = lower value; B-score at 10 µM; 310,000 tested, 0.86% active; AID 488975;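 active = B-score over 3 SD under the library average, and starting fluorescence ratio not unusually high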;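 note: choline stimulus applied at its EC90 after an EC20 pre-addition; B-score computed on integrated fluorescence ratio after choline addition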
Target sequence (Q9GZV3 whole entry, looked up): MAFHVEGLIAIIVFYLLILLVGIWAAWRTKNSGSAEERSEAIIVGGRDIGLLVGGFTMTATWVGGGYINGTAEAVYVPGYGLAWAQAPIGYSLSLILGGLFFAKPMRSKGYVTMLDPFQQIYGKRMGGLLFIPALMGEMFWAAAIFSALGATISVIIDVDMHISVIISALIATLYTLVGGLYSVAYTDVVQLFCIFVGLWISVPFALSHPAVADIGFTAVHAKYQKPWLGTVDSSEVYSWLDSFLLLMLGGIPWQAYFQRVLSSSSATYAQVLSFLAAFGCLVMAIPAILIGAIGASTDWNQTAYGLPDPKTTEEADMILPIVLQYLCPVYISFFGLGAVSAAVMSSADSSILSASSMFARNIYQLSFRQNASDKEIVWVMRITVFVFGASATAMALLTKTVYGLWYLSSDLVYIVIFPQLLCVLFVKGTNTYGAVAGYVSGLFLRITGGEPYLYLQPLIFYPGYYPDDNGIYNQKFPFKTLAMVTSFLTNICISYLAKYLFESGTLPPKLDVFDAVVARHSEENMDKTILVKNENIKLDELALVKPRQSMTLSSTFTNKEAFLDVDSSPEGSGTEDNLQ
T cell HTS = modulates CD8 T cell binding to vesicles; 2C CD8+ T cell-vesicle binding, flow cytometry; stronger effect = lower value; response (vesicle binding), % at 7 µM; 330,000 tested, 0.068% active; AID 2052;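 active = response, share of CD8 T cells binding vesicles, and their 90th percentile fluorescence all below set limits, cut at about 80% in these data, passing the limit was not always enough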;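 note: values below 100% mean blocked vesicle binding to the CD8+ T cells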
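Benchmarks: naked versus QL9-loaded vesicles / Assay system: purified 2C TCR transgenic mouse naive CD8+ T cells / Technique: high-throughput flow cytometry with anti-B7-1 and anti-CD8 staining / Timing: Cell–vesicle co-incubation 1.5 h at 37 °C, staining 20 min on ice / Read-out: percent CD8+ FL2 mean versus row control / Probe or stimulus: QL9-loaded Drosophila micro-vesicles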
CHT PAM = human CHT allosteric activation; Q9GZV3; CHT-expressing cells, membrane potential dye, choline EC20; stronger effect = higher value; LV-AA mutant CHT in HEK293 cells; B-score at 10 µM; 310,000 tested, 0.49% active; AID 488977;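 active = initial fluorescence not abnormally high and integrated response B-score, plate-corrected, over 3 SD above library mean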
VLA-4 inh = inhibition in a human VLA-4 binding assay; P13612; VLA-4 expressing cells, ligand binding flow cytometry; inhibition, % (about 7 µM as worked out from the volumes in the protocol); 330,000 tested, 0.2% active; in the data active = inhibition above about 50%
VLA-4 mod pick = human VLA-4 allosteric modulation in cherry picked compounds | shares compounds with VLA-4 inh | inhibition, % at 6.7 µM | U937 cells, HUTS-21 LIBS mAb binding, flow cytometry; LDV ligand present at threefold Kd | 1,300 tested, 2% active | AID 2813; in the data active = inhibition above about 40%;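 note: 0% = ligand without compound and 100% = no ligand background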
The depositor's hits bear a star; i = inactive; · = no result shown.

SMILES	CHT block	T cell HTS	CHT PAM	VLA-4 inh	VLA-4 mod pick
O=C(O)c1ccc2c(c1)C(=O)N(c1cccc3ccccc13)C2=O	i	201	i	58*	3
Cc1ccc(NC(=O)N(C)c2ccccc2)cc1	i	198	i	-2	-7
CCC(NS(=O)(=O)c1ccc(C)cc1)C(=O)N1CCOCCOCCOCCOCC1 (centres undefined)	i	692	i	-4	·
S=C(NCC1CCCO1)Nc1cccc2ccccc12 (centres undefined)	i	258	i	6	·
Nc1ncnc2nc(SCCOc3ccc(Cl)cc3)[nH]c12	i	253	i	44	-1
Cc1ccc(NC(=O)Nc2c(Cl)cccc2Cl)cn1	i	184	i	-4	0
CCCCOc1ccc(C(=O)OCC(=O)N2CCCCCC2)cc1	·	810	·	10	3
COc1cccc(CNS(=O)(=O)c2ccc3c(c2)C(C)(C)C(=O)N3C)c1	i	i	i	-13	-6
Cc1ccc(C)c(OCC(=O)NCC(c2ccco2)N2CCCCC2)c1 (centres undefined)	i	i	i	3	·
C#CC[N+]1(CC#Cc2ccccc2)CCCC1	i	264	i	-3	·
Oc1ccc(/C=N/NC(=S)NCc2ccco2)cc1	i	488	i	12	·
C=CC[C@]12CCc3sccc3C1N(c1ccc(C(=O)OCC)cc1)C2=O (some centres undefined)	·	497	·	25	·
c1ccc(CN2C3=NCCN3c3ccccc32)cc1	i	329	i	-1	·
O=C1Nc2ccccc2O/C1=C\c1c(F)cccc1Cl	i	211	i	49	-18
CCOC(=O)C(CC(=O)c1ccccc1)CC(=O)c1ccccc1	i	200	i	8	·
CCOC(=O)C1(Cc2ccccc2)CCN(Cc2ccon2)CC1	i	240	i	0	·
CC(=O)Nc1ccc(S(=O)(=O)Nc2nc3ccccc3nc2Cl)cc1	i	534	i	42	5
Cc1ccc(C(=O)Nc2ccccc2C(=O)N2CCCC(C)C2)cc1 (centres undefined)	i	185	i	1	·
Cc1ccc2nc(-c3ccc(NC(=S)NC4CC(C)(C)NC(C)(C)C4)cc3)sc2c1	i	507	i	54*	31
CC1CCCC(C)N1C(=O)COC(=O)c1ccccc1O (centres undefined)	·	349	·	-3	7
COC(=O)CCSCC(=O)N1N=C(c2ccc(Br)cc2)CC1c1cccc(OC)c1OC (centres undefined)	i	909	i	9	·
Nc1ncnc(Nc2ccccc2Cl)n1	i	828	i	7	·
O=C(Nc1ccc(OC(F)F)cc1)c1cc(S(=O)(=O)N2CCCCC2)ccc1N1CCOCC1	·	484	·	18	9
O=C(O)/C=C/c1cn(-c2ccccc2)nc1-c1ccccc1	i	256	i	9	·
O=C(CN1CCN(Cc2ccccc2)CC1)N/N=C/C=C/c1ccccc1[N+](=O)[O-]	i	223	i	43	-14
SMILES	CHT block	T cell HTS	CHT PAM	VLA-4 inh	VLA-4 mod pick
CCOC(=O)c1oc2cc(O)cc(C)c2c(=O)c1-c1cscn1	i	263	i	13	·
CCCCCCOC(=O)C[N+](C)(C)CCOC1CC2CCC1(C)C2(C)C (centres undefined)	i	448	8.5*	8	·
CC(=O)Nc1ccc(NC(=O)CN(C)S(=O)(=O)c2ccc3c(c2)CCC(=O)N3)cc1	i	338	i	11	·
CC1(C)CC(N2CCN(Cc3ccccc3)CC2)=CC(=[N+]2CCCCC2)C1	i	207	i	4	·
COc1cc(OC)cc(-c2sc3ccc(OC)cc3c2-c2ccc(OCCN3CCOCC3)cc2)c1	·	·	·	·	6
COc1cc(C(=O)OCC(=O)NC2CCCCC2)cc(OC)c1OC	·	387	·	0	1
CS(=O)(=O)Nc1ccc(C(=O)Nc2ccc(S(=O)(=O)Nc3nccs3)cc2)cc1	i	433	i	20	·
CCOc1ccc(Oc2c(/C=N/NC(=O)COc3ccccc3OC)c(C)nn2-c2ccccc2)cc1	i	227	i	46	3
COc1ccc(C(=O)OC(C)C(=O)NC(C)CCc2ccccc2)cc1OC (centres undefined)	i	21	i	42	0
CC(C(=O)NCCSCc1cccc(Cl)c1)N(c1ccccc1)S(C)(=O)=O (centres undefined)	i	190	i	8	·
CC(C)(C)NCC(O)CON=C1c2ccccc2-c2ccccc21 (centres undefined)	i	0	i	55*	-8
